Reference: ChEMBL document CHEMBL1149468, “Pyridobenzodiazepines: a novel class of orally active, vasopressin V2 receptor selective agonists” (Bioorg Med Chem Lett, 2006)
Active and inactive are the calls of the source. No cut-off for these calls is given here. Bridge positions count the residues as written; N and C are the ends. Square brackets hold non-standard residues; d marks the D form. Peptide text beside a SMILES is read from it. Orn = NCCC[C@H](N)C(=O)O; Mpa = O=C(O)CCS

How the values were obtained:
Rattus norvegicus [1] = assay: Antidiuretic effect measured as increase in osmolality over control in water-loaded Sprague-Dawley rat at 10 mg/kg, po; type: functional, Urine
Outline: (§1)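 Conscious water-loaded rats dosed orally; 30 min later stomachs gavaged with deionized water, 30 mL/kg. Urine collected over 4 h for volume; osmolality by cryoscopic osmometer; Na+, K+, Cl- by ion-selective electrodes. Expressed as percent change versus control at the stated dose (screening dose 10 mg/kg po).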

Rattus norvegicus [2] = assay: Antidiuretic effect measured as decrease in urine volume over control in water-loaded Sprague-Dawley rat at 10 mg/kg, po; type: functional; parameters: Activity: scale not given: the % may be the effect or the level left; details: for Activity: dose 10 mg/kg; for ED50: Rattus norvegicus, Sprague-Dawley, Urine; outline: as §1
Vasopressin V2 receptor [3] = target: T1, Vasopressin V2 receptor (Homo sapiens, UniProt P30518); assay: Displacement of [3H]AVP from human V2 receptor transfected in LV2 cells; type: cell-based
T1 sequence (P30518 whole entry): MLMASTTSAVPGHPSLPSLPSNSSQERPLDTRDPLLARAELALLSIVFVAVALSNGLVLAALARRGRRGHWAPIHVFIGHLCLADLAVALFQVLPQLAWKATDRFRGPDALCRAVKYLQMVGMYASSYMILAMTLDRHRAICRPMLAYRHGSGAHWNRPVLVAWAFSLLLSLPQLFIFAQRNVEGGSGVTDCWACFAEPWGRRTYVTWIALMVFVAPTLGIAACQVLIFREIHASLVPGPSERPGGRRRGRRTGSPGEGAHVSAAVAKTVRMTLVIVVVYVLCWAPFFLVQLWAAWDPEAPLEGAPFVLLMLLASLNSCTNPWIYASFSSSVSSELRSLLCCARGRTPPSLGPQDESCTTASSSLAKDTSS
Outline: (§2)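 Inhibition of [3H]AVP binding to membranes from CHO cells expressing human V1a receptors or from LV2 cells transfected with human V2 receptors; IC50 values are means of two to five (or three) experiments.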

Vasopressin V1a receptor [4] = target: T2, Vasopressin V1a receptor (Homo sapiens, UniProt P37288); assay: Displacement of [3H]AVP from human V1a receptor expressed in CHO cells at 1 uM; type: cell-based
Target sequence in this assay (P37288 whole entry, looked up): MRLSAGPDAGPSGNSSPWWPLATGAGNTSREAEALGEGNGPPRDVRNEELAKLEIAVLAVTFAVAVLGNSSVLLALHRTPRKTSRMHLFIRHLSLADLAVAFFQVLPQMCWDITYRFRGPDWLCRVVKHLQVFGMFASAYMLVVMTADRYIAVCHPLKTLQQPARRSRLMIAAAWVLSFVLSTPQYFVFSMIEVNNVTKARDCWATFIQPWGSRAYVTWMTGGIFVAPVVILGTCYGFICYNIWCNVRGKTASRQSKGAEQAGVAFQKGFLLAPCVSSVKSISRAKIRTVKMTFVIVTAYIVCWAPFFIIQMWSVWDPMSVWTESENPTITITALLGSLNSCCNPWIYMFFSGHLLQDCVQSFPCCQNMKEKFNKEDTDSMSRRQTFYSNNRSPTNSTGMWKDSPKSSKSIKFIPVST

Vasopressin V2 receptor [5] = target: T1, Vasopressin V2 receptor; assay: Displacement of [3H]AVP from human V2 receptor transfected in LV2 cells at 300 nM; type: cell-based
Outline: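 Inhibition of [3H]AVP binding to membranes of LV2 cells transfected with human V2 receptors, reported as percent inhibition at 300 nM.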

Vasopressin V1a receptor [6] = target: T2, Vasopressin V1a receptor; assay: Displacement of [3H]AVP from human V1a receptor expressed in CHO cells; type: cell-based; outline: as §2
Target sequence in this assay (P37288 whole entry): as the sequence (P37288 whole entry, looked up) above

Oxytocin receptor = target: T3, Oxytocin receptor (Rattus norvegicus, UniProt P70536); assay: Antagonism of OT-induced response at OT receptor in rat uterine strips; type: functional
T3 sequence (P70536 whole entry): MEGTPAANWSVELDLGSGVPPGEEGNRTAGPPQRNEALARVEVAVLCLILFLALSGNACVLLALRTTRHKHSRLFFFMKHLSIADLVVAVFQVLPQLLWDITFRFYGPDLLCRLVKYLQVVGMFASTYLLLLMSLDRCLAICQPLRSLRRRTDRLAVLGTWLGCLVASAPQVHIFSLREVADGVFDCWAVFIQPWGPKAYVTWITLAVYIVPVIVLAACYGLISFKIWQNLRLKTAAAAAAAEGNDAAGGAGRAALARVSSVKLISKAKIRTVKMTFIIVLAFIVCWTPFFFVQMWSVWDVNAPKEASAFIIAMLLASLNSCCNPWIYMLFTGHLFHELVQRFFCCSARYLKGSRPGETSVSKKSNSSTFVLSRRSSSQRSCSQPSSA

[7] = target: Vasopressin V1a receptor (Rattus norvegicus) (UniProt P30560); assay: Agonist activity at V1a receptor indicated by production of contractions in rat tail arteries; type: functional, tissue-based
Sequence of Vasopressin V1a receptor (Rattus norvegicus) (P30560 whole entry, looked up): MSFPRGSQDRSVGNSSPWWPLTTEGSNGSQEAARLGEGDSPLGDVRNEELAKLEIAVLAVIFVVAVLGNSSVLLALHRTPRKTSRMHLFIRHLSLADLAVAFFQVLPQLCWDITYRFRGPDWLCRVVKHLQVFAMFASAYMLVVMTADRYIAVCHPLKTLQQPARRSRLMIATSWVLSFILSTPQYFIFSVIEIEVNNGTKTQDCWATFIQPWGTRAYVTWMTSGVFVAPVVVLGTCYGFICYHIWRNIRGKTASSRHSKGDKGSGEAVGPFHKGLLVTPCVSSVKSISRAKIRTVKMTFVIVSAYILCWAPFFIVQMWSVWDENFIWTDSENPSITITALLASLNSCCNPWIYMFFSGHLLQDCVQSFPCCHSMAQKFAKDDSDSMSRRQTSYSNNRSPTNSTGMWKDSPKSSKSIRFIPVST

Vasopressin V2 receptor [8] = target: T1, Vasopressin V2 receptor; assay: Binding to human V2 receptor expressed in LV2 cells by cAMP production; type: functional, cell-based
Vasopressin V1a receptor [9] = target: Vasopressin V1a receptor (Rattus norvegicus, UniProt P30560); assay: Antagonism of AVP-induced response at V1a receptor in isolated rat tail arteries; type: functional, tissue-based
Sequence of Vasopressin V1a receptor (Rattus norvegicus, UniProt P30560) (P30560 whole entry): as the sequence (P30560 whole entry, looked up) above

[10] = target: T4, Oxytocin receptor (Rattus norvegicus) (UniProt P70536); assay: Agonist activity at OT receptor indicated by production of contractions in rat uterine strips; type: functional
T4 sequence (whole entry): T3 sequence (P70536 whole entry)

Vasopressin V1a receptor [11] = target: T2, Vasopressin V1a receptor; assay: Displacement of [3H]AVP from human V1a receptor expressed in CHO cell membrane at 10 uM; type: cell membranes
Target sequence in this assay (P37288 whole entry, looked up): as the sequence (P37288 whole entry, looked up) above

Vasopressin V1a receptor [12] = target: T2, Vasopressin V1a receptor; assay: Displacement of [3H]AVP from human V1a receptor expressed in CHO cells at 0.1 uM; type: cell-based
Target sequence in this assay (P37288 whole entry, looked up): as above

IC50 (Vasopressin V2 receptor [3]) [nM] | inhibition (Vasopressin V2 receptor [5]) [%] | Structure (SMILES) | Activity (Rattus norvegicus [1]) [%] | Activity (Rattus norvegicus [2]) [%] | other results
– | 5 | Cc1ccn(-c2cc(F)ccc2C(=O)N2Cc3cccnc3Nc3ccccc32)n1 | 177 | 63 | –
390 | – | Cc1ccnn1-c1ccc(C(=O)N2Cc3cccnc3Nc3ccccc32)c(Cl)c1 | 189 | 61 | –
– | 26 | O=C(c1ccc(-n2ccc(-c3ccncc3)n2)cc1Br)N1Cc2cccnc2Nc2ccccc21 | 11 | 24 | –
933 | – | Cc1ccn(-c2ccc(C(=O)N3Cc4cccnc4Nc4ccccc43)c(F)c2)n1 | 272 | 59 | –
493 | – | Cc1ccn(-c2ccc(C(=O)N3Cc4cccnc4Nc4ccccc43)c(C(F)(F)F)c2)n1 | 239 | 87 | Activity [7]: inactive; EC50 (Vasopressin V2 receptor [8]): 1.67 nM; IC50 (Vasopressin V1a receptor [6]): 5950 nM; ED50 (Rattus norvegicus [2]): 0.1 mg/kg; IC50 (Oxytocin receptor): 1260 nM; IC50 (Vasopressin V1a receptor [9]): > 30000 nM; Activity [10]: inactive
413 | – | Cc1ccnn1-c1ccc(C(=O)N2Cc3cccnc3Nc3ccccc32)c(C(F)(F)F)c1 | 4 | 25 | inhibition (Vasopressin V1a receptor [12]): 11%
– | 26 | CC(C)(C)c1ccn(-c2ccc(C(=O)N3Cc4cccnc4Nc4ccccc43)c(C(F)(F)F)c2)n1 | -7 | 6 | –

Continued, compound first:

Structure (SMILES) | IC50 (Vasopressin V2 receptor [3]) [nM] | inhibition (Vasopressin V2 receptor [5]) [%] | Activity (Rattus norvegicus [1]) [%] | Activity (Rattus norvegicus [2]) [%] | other results
Cc1ccn(-c2ccc(C(=O)N3Cc4cccnc4N(C)c4ccccc43)c(Cl)c2)n1 | 475 | – | 275 | 71 | inhibition (Vasopressin V1a receptor [4]): 20%
CN1c2ccccc2N(C(=O)c2ccc(-c3ccn(C)n3)cc2Cl)Cc2cccnc21 | – | – | -11 | 10 | –
Cc1ccn(-c2ccc(C(=O)N3Cc4cccnc4Nc4ccccc43)c(Br)c2)n1 | 296 | – | 247 | 85 | inhibition (Vasopressin V1a receptor [4]): 30%
O=C(c1ccc(-n2ccc(C(F)(F)F)n2)cc1C(F)(F)F)N1Cc2cccnc2Nc2ccccc21 | – | -7 | 183 | 69 | –
Cn1ccc(-c2ccc(C(=O)N3Cc4cccnc4Nc4ccccc43)c(Cl)c2)n1 | 183 | – | 134 | 76 | IC50 (Vasopressin V1a receptor [6]): 1780 nM
CCOc1ccc(C[C@H]2NC(=O)CCSSC[C@@H](C(=O)N3CCC[C@H]3C(=O)N[C@@H](CCCN)C(=O)NCC(N)=O)NC(=O)[C@H](CC(N)=O)NC(=O)[C@H]([C@@H](C)O)NC(=O)[C@H]([C@@H](C)CC)NC2=O)cc1 [ATOSIBAN] ([Mpa][dY](Et)ITNCP[Orn]G-NH2; disulfide 1-6) | – | – | – | – | IC50 (Oxytocin receptor): 12 nM
Cc1ccn(-c2ccc(C(=O)N3Cc4cccnc4N(C)c4ccccc43)c(C(F)(F)F)c2)n1 | – | 10 | 198 | 72 | inhibition (Vasopressin V1a receptor [11]): 32%
Cc1ccn(-c2ccc(C(=O)N3Cc4cccn4Cc4ccccc43)c(Cl)c2)n1 | 80 | – | 286 | 74 | EC50 (Vasopressin V2 receptor [8]): 0.74 nM; IC50 (Vasopressin V1a receptor [6]): 778 nM; ED50 (Rattus norvegicus [2]): 0.14 mg/kg
Cc1ccn(-c2ccc(C(=O)N3Cc4cccnc4Nc4ccccc43)c(Cl)c2)n1 | 91.5 | – | 172 | 80 | inhibition (Vasopressin V1a receptor [4]): 38%
Cc1n[nH]c(-c2ccc(C(=O)N3Cc4cccnc4Nc4ccccc43)c(Cl)c2)n1 | – | – | 516 | 86 | –
O=C(c1ccc(-n2ccc(C(F)(F)F)n2)cc1Cl)N1Cc2cccnc2Nc2ccccc21 | – | 13 | 162 | 72 | –
